Assay results published in the RNAGym collection of RNA variant scans (doi:10.1126/science.aae0568).
This sample holds only a part of the variants without activity.

B1: tRNA (parent)
chain: GUUCCGUUGGCGUAAUGGUAACGCGUCUCCCUCCUAAGGAGAAGACUGCGGGUUCGAGUCCCGUACGGAACG

Variants of: B1
Test: yeast fitness relative to wild type (ratio to wild type); higher = fitter; tRNA-Arg(CCU), competitive growth, 37 C, YPD
Method in brief: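 Genotype frequency changes were the basis for Darwinian fitness relative to wild type. The frequencies came from 100-nucleotide paired-end sequencing of gene amplicons from the start population and each end population of pooled yeast strains with tRNA-Arg(CCU) gene variants at the native locus. Competition ran in YPD at 37°C for 24 hours in six replicates, genotypes needed ≥ 100 starting reads, and estimates < 0.5 were set to 0.5.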

| Variant | yeast fitness |
| --- | --- |
| U3A C31U A40C A70G | ≤ 0.5 |
| U3A U7G | 0.734 |
| U3A U13C G68A | 0.528 |
| U3A U16C A20C | ≤ 0.5 |
| U3A U7C C11U U13C C31A | ≤ 0.5 |
| U3A G9A A14C C55G | ≤ 0.5 |
| U3A G12C G58A C66U | ≤ 0.5 |
| U3A C31U A70U | 0.688 |
| U3A U35C A57C | ≤ 0.5 |
| U3A C34A C49U C55G | ≤ 0.5 |
| U3C A20C G23C | ≤ 0.5 |
| U3A G6C G17A A37U G58A | ≤ 0.5 |
| U3A G39A C55U U59G G68C | ≤ 0.5 |
| U3C A15U U16G U19A A43C A57U | ≤ 0.5 |
| U3A U13G U47C A70C | ≤ 0.5 |
| U3A C55G A65C | ≤ 0.5 |
| U3A G12C U13C C49U G56C | ≤ 0.5 |
| U3A G10A U19A A42G U64A | ≤ 0.5 |
| U3A G6A G12A A20G C22G U26A G48C G68U | ≤ 0.5 |
| U3A G12A U19A U64C | ≤ 0.5 |
| U3C A20U G68U A69G | 0.99 |
| U3A G9A A37G G68C A69G | ≤ 0.5 |
| U3A C34U | 0.735 |
| U3C A21G C30A C33G U59A C66U | ≤ 0.5 |

| Variant | yeast fitness |
| --- | --- |
| U3A G12A A15G C24U A45U | ≤ 0.5 |
| U3A G9A A14C | 0.551 |
| U3C A21G C29G | ≤ 0.5 |
| U3A G6U G12C C22A | ≤ 0.5 |
| U3A G17C A20C U28A C46A C61A | ≤ 0.5 |
| U3A U19C C24U A37G C60G | ≤ 0.5 |
| U3A G9C C31G C61U | 0.581 |
| U3A U19G G25A G67A | 0.56 |
| U3A G9C | 0.567 |
| U3A G9A | 0.977 |
| U3A G25A G58C C66U | 0.596 |
| U3A G18A U19C C27G C61A U64G | ≤ 0.5 |
| U3A U7G C29G C49U | ≤ 0.5 |
| U3C A21C C22U C31U C33U | ≤ 0.5 |
| U3A U26A G58C G63A | ≤ 0.5 |
| U3C A14C A45C A65C | ≤ 0.5 |
| U3C A20G C33U A40G C62G A70U | ≤ 0.5 |
| U3C A14G C30U A45C C46G A69C | ≤ 0.5 |
| U3A G9A C29G | 0.585 |
| U3C A14U A20C C24G C55U A69C | ≤ 0.5 |
| U3A G41C C55U | ≤ 0.5 |
| U3C A15U U16C C34U A43G | ≤ 0.5 |
| U3A C33U A45U | 0.834 |
| U3A G10C A36U A40C A57G C60G | ≤ 0.5 |

| Variant | yeast fitness |
| --- | --- |
| U3A G12C A21C A36C A70U | 0.553 |
| U3A C49A | 0.609 |
| U3A C49U | 0.954 |
| U3A C49G | 0.792 |
| U3A G67C | 0.827 |
| U3A G9C A20G C29A G56A G67U | ≤ 0.5 |
| U3A G6C C31A U47G C62A | ≤ 0.5 |
| U3A U53C U54C | ≤ 0.5 |
| U3C A14U | 0.639 |
| U3C A14G | 0.917 |
| U3C A20U C30G C33U G58C | ≤ 0.5 |
| U3A G10A U32G C66A | ≤ 0.5 |
| U3A C30U U59A A69C | ≤ 0.5 |
| U3A U53C | 0.668 |
| U3A C46A G67U | 0.603 |
| U3A C49U A69U | 0.759 |
| U3A C31G A43U | 0.597 |
| U3C A20G | 0.917 |
| U3A U26C U59C | ≤ 0.5 |
| U3A C31U A57U | 0.598 |
| U3A U19A C33U G52C A65G | ≤ 0.5 |
| U3A U8A C31G A40C | 0.563 |
| U3A G9C A20G A40G U64C | ≤ 0.5 |
| U3C A14G C24A G44A A65C | ≤ 0.5 |

| Variant | yeast fitness |
| --- | --- |
| U3A G23C C46A C49A C61G | ≤ 0.5 |
| U3A G25C U47A | 0.547 |
| U3A C46U G48A C55U U59A | ≤ 0.5 |
| U3A U7G A14U G25A G41C C46U C61A | 0.519 |
| U3A G18A C22U | ≤ 0.5 |
| U3A G9A U19A G44C G68C | ≤ 0.5 |
| U3A G48C U59C | 0.537 |
| U3A C33U | 0.791 |
| U3A G68A | 0.854 |
| U3A U19A C46A G56A | 0.564 |
| U3A U19A G58C | 0.675 |
| U3A C46G C49U G56C | 0.734 |
| U3A U16C C46U | 0.631 |
| U3A C62U U64C | 0.77 |
| U3C A15G C29A A40U C55G C61G | ≤ 0.5 |
| U3C A15C A36C U47A C62G | ≤ 0.5 |
| U3A U7C A15U G23C C27U G52A | ≤ 0.5 |
| U3A G12A C24U A45U | ≤ 0.5 |
| U3A G12C A21C A36C | ≤ 0.5 |
| U3A C31G G67U | 0.542 |
| U3A C34U C49A G52A | 0.622 |
| U3A U19A C33A C49U G52A | ≤ 0.5 |
| U3C A20U A70C | 0.59 |
| U3A U26C U53C | ≤ 0.5 |

| Variant | yeast fitness |
| --- | --- |
| U3A C31U U35G C62U | ≤ 0.5 |
| U3A U26G C66U | ≤ 0.5 |
| U3A U16C U19C C46U | ≤ 0.5 |
| U3C A15C A36U | ≤ 0.5 |
| U3C A15C A20G | ≤ 0.5 |
| U3A G51A | 0.765 |
| U3A C31U A40C | 0.566 |
| U3A C60A | 0.677 |
| U3C A14C A21G C22U A37U C49A C60G | ≤ 0.5 |
| U3C A15U C30U | 0.57 |
| U3A C46A A69C | 0.997 |
| U3A G9A C62G C66G | ≤ 0.5 |
| U3A G38A A40G A69U | ≤ 0.5 |
| U3A G44A C55U | ≤ 0.5 |
| U3A G6A G25C A43C | 0.614 |
| U3A G12A U19A G38C G48A | ≤ 0.5 |
| U3A G51A A65G A69U | 1.03 |
| U3A G10C A36U A40C A57C | ≤ 0.5 |
| U3A G6C A37U G58A | 0.524 |
| U3A U8A C27G | ≤ 0.5 |
| U3A C46G | 0.982 |
| U3A G56C | 0.716 |
| U3A G56A | 1.02 |
| U3A G6A C46U | 0.638 |

| Variant | yeast fitness |
| --- | --- |
| U3A U32G G56A G68U A69U | ≤ 0.5 |
| U3A G52A | 0.764 |
| U3A G9A A14G C66U | 0.575 |
| U3A C31G A40U G41U | ≤ 0.5 |
| U3C A20G U59C A69C | 0.79 |
| U3A G10C A36U A40C C60G | 0.569 |
| U3A C34U G56C | ≤ 0.5 |
| U3A U19C C29A A36U | ≤ 0.5 |
| U3C A20C C46U | 1.06 |
| U3A C46G A70C | 0.715 |
| U3C A14G C22A C27G G39C C62G | ≤ 0.5 |
| U3A U35A A42C | 0.629 |
| U3C A15C | 0.695 |
| U3A U8A A43U C55U | ≤ 0.5 |
| U3A U54A G56C | 0.767 |
| U3A U32G G63C C66U | ≤ 0.5 |
| U3A G56C G67C | 0.573 |
| U3C A15C G38A U54A A57U | ≤ 0.5 |
| U3A U19A A42U G44C U54A | ≤ 0.5 |
| U3A G17A C22U U35C A65G | ≤ 0.5 |
| U3A G12C | 0.635 |
| U3A G12A | 0.826 |
| U3A U7G A14U G25A G41C C46U | ≤ 0.5 |
| U3C A20U A69C | 0.749 |

| Variant | yeast fitness |
| --- | --- |
| U3A U16C C33G C66G | 0.664 |
| U3A G17C A20C U28A | ≤ 0.5 |
| U3C | 0.996 |
| U3A G9A C30A A42U C49U U59C A69C | ≤ 0.5 |
| U3A U13C A69U | 0.72 |
| U3A U28A | 0.865 |
| U3A G12A U19A C60A A70C | 0.569 |
| U3C A14U U16G U19A A42G C61G | ≤ 0.5 |
| U3A G12A C29G G39A C66G | ≤ 0.5 |
| U3C A15G C30G G56A G63C G67A | ≤ 0.5 |
| U3A G63C | 0.743 |
| U3A G63A | 0.772 |
| U3A G25C | 1.03 |
| U3A G12C G52A A65U | ≤ 0.5 |
| U3A G44A | 0.807 |
| U3A U13C C29A A43G G67C | 0.595 |
| U3A U26C A43C A70U | ≤ 0.5 |
| U3C A21G C34G A69C | ≤ 0.5 |
| U3A G9A U19A G44C C61U C62G | ≤ 0.5 |
| U3A U32A | 0.74 |
| U3A U35A | 0.658 |
| U3A U26A C34U U47G U64A | ≤ 0.5 |
| U3C A15C G17C C24A C31U U35C G68A | ≤ 0.5 |
